The first series has as its system Huh7.5.1. Kind of series: Cytotoxicity against human Huh7.5.1 cells at 20 uM. It counts as cell-based.
Conditions: not given
Turning to `COC(=O)N[C@@H](C(=O)N1CCC[C@H]1C(=O)Nc1ccc(OS(=O)(=O)Oc2ccc(NC(=O)[C@@H]3CCCN3C(=O)[C@H](NC(=O)OC)C(C)C)cc2)cc1)C(C)C`, the Activity is over 30 µM.

Take `COC(=O)N[C@@H](C(=O)N1CCC[C@H]1C(=O)Nc1ccc(OS(=O)(=O)Oc2ccc(NC(=O)[C@@H]3CCCN3C(=O)[C@H](NC(=O)OC)c3ccccc3)cc2)cc1)c1ccccc1`: the Activity is over 30 µM.

Test system in a further series: not listed separately
The series is described as follows: Inhibition of HCV genotype 1b NK5.1 NS5A in infected human Huh 7.5.1 cells assessed as reduction in viral RNA replication incubated for 3 days by luciferase reporter gene assay. Set-up: species or system Hepatitis C virus subtype 1b. Conditions: Hepatitis C virus, NK5.1, Huh-7.5.1, 72 h. Put shortly:
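Genotype 1b replicon cells (Huh 7.5.1 carrying NK5.1-Gluc) were cultured 16 h, then given serially diluted compounds for 3 days. Culture media were collected and luciferase activity measured and normalised to mock-treated cells to derive EC50. Cells were maintained in DMEM with 10% heat-inactivated FBS and antibiotics at 37°C, 6.0% CO₂.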
(In general: A reporter such as luciferase makes a cellular process visible.)
For orientation: EC50 means the concentration needed to bring the measured effect to its halfway point. As to `COC(=O)N[C@@H](C(=O)N1CCC[C@H]1C(=O)Nc1ccc(OS(=O)(=O)Oc2ccc(NC(=O)[C@@H]3CCCN3C(=O)[C@H](NC(=O)OC)C(C)C)cc2)cc1)C(C)C`, the EC50 stood at 575 nM.

On to `COC(=O)N[C@@H](C(=O)N1CCC[C@H]1C(=O)Nc1ccc(OS(=O)(=O)Oc2ccc(NC(=O)[C@@H]3CCCN3C(=O)[C@H](NC(=O)OC)c3ccccc3)cc2)cc1)c1ccccc1`, for which the EC50 amounted to 0.01 nM.

For the origin of these results see ChEMBL document CHEMBL4041464, “New potent biaryl sulfate-based hepatitis C virus inhibitors” (Eur J Med Chem, 2017).
